Experimental data taken from ChEMBL document CHEMBL1142888, “Synthesis, antimicrobial, and anti-inflammatory activities of novel 2-(1-adamantyl)-5-substituted-1,3,4-oxadiazoles and 2-(1-adamantylamino)-5-substituted-1,3,4-thiadiazoles” (2007).
In brackets after ≈: the same amount, converted by molar mass.

Experiments:
Format in all cases: functional
[1] = test system: Staphylococcus aureus; assay: Antimicrobial activity against Staphylococcus aureus IFO 3060 at 200 ug/disc after 24 hrs; details: IFO 3060, 24 h, read-out: IZ
[2] = test system: Candida albicans; assay: Antimicrobial activity against Candida albicans IFO 0583 at 200 ug/disc after 48 hrs; details: IFO 0583, 48 h, read-out: IZ
[3] = test system: Rattus norvegicus; assay: Antiinflammatory effect on carrageenan-induced paw oedema Sprague-Dawley rat assessed as reduction of paw oedema at 60 mg/kg, ip; design: scale not given: the % may be the effect or the level left; details: route intraperitoneal
Procedure, shortened: (§1)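 Rats in groups of five, acclimatised two days, given compound (20, 40, 60 mg/kg) or indomethacin (10 mg/kg) i.p. as suspension in 1 ml 0.5% aqueous carboxymethyl cellulose 1 h before 0.1 ml 1% carrageenin in saline into right hind plantar tissue; left paw got saline. Paw volume by water plethysmometer at 4 h; % protection vs vehicle control; mean ± S.E.M., Student's t test.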

[4] = test system: Rattus norvegicus; assay: Antiinflammatory effect on carrageenan-induced paw oedema Sprague-Dawley rat assessed as reduction of paw oedema at 40 mg/kg, ip; design: scale not given: the % may be the effect or the level left; details: route intraperitoneal; procedure, shortened: as §1
[5] = test system: Escherichia coli; assay: Antimicrobial activity against Escherichia coli IFO 3301 at 200 ug/disc after 24 hrs; details: IFO 3301, 24 h, read-out: IZ
[6] = test system: Bacillus subtilis; assay: Antimicrobial activity against Bacillus subtilis IFO 3007 at 200 ug/disc after 24 hrs; details: IFO 3007, 24 h, read-out: IZ
[7] = test system: Rattus norvegicus; assay: Antiinflammatory effect on carrageenan-induced paw oedema Sprague-Dawley rat assessed as reduction of paw oedema at 20 mg/kg, ip; design: scale not given: the % may be the effect or the level left; details: route intraperitoneal; procedure, shortened: as §1
[8] = test system: Pseudomonas aeruginosa; assay: Antimicrobial activity against Pseudomonas aeruginosa IFO 3448 at 200 ug/disc; details: read-out: IZ
[9] = test system: Candida albicans; assay: Antimicrobial activity against Candida albicans IFO 0583 at 100 ug/disc after 48 hrs; details: IFO 0583, 48 h, read-out: IZ
[10] = test system: Candida albicans; assay: Antimicrobial activity against Candida albicans IFO 0583 after 48 hrs; details: IFO 0583, 48 h
[11] = test system: Staphylococcus aureus; assay: Antimicrobial activity against Staphylococcus aureus IFO 3060 after 24 hrs; details: IFO 3060, 24 h
[12] = test system: Bacillus subtilis; assay: Antimicrobial activity against Bacillus subtilis IFO 3007 after 24 hrs; details: IFO 3007, 24 h
[13] = test system: Escherichia coli; assay: Antimicrobial activity against Escherichia coli IFO 3301 after 24 hrs; details: IFO 3301, 24 h

MIC [10] [µg/mL] | MIC [11] [µg/mL] | MIC [12] [µg/mL] | MIC [13] [µg/mL] | SMILES | zone of inhibition at 200 µg/disc [1] [mm] | zone of inhibition at 200 µg/disc [2] [mm] | Activity [3] [%] | Activity [4] [%] | zone of inhibition at 200 µg/disc [5] [mm] | zone of inhibition at 200 µg/disc [6] [mm] | Activity [7] [%] | zone of inhibition at 200 µg/disc [8] [mm] | zone of inhibition at 100 µg/disc [9] [mm]
 |  |  |  | O=[N+]([O-])c1ccc(-c2nnc(C34CC5CC(CC(C5)C3)C4)o2)c(Cl)c1 | < 10 | < 10 | 19.34 | 21.65 | 10 | 14 | 19.69 | 10 | 
 |  |  |  | c1csc(-c2nnc(NC34CC5CC(CC(C5)C3)C4)s2)c1 | < 10 | < 10 | 37.52 | 28.62 | < 10 | 10 | 15.43 | < 10 | 
 | 2 (≈ 5.88 µM) | 0.5 (≈ 1.47 µM) |  | COc1ccc(-c2nnc(C34CC5CC(CC(C5)C3)C4)o2)cc1OC | 18 | < 10 | 70.2 | 53.61 | 12 | 24 | 36.73 | < 10 | 
 |  |  |  | O=[N+]([O-])c1ccc(-c2nnc(C34CC5CC(CC(C5)C3)C4)o2)cc1 | < 10 | < 10 | 12.08 | 13.56 | < 10 | < 10 | 9.92 | < 10 | 
 |  |  |  | c1ccc(-c2nnc(C34CC5CC(CC(C5)C3)C4)o2)cc1 | < 10 | < 10 | 34.5 | 31.28 | < 10 | < 10 | 23.16 | < 10 | 
2 (≈ 5.41 µM) |  |  |  | C1C2CC3CC1CC(Nc1nnc(C45CC6CC(CC(C6)C4)C5)s1)(C2)C3 | < 10 | 18 | 44.14 | 39.65 | < 10 | < 10 | 31.6 |  | 
 |  | 1 (≈ 3.04 µM) | 4 (≈ 12.1 µM) | O=C(NNC(=S)NC12CC3CC(CC(C3)C1)C2)c1ccccc1 | < 10 | < 10 |  | 1.8 | 16 | 22 | 2.32 | < 10 | 
4 (≈ 10.3 µM) |  |  |  | O=C(NNC(=S)NC12CC3CC(CC(C3)C1)C2)C12CC3CC(CC(C3)C1)C2 | < 10 | 16 | 10.12 | 13.08 | < 10 | < 10 | 11.34 | < 10 | 
 |  |  |  | c1ccc(-c2nnc(NC34CC5CC(CC(C5)C3)C4)s2)cc1 | < 10 | < 10 | 33.53 | 34.05 | 12 | < 10 | 19.69 | < 10 | 
2 (≈ 6.98 µM) |  | 2 (≈ 6.98 µM) |  | c1csc(-c2nnc(C34CC5CC(CC(C5)C3)C4)o2)c1 | 14 | 16 | 63.72 | 49.77 | 11 | 18 | 35.95 | 12 | 
 |  |  |  | O=C(NNC(=S)NC12CC3CC(CC(C3)C1)C2)c1ccc(F)cc1 | < 10 | < 10 |  |  | < 10 | 13 |  | < 10 | 
 |  |  |  | O=C(NNC(=S)NC12CC3CC(CC(C3)C1)C2)c1ccc(Br)cc1 | < 10 | < 10 |  | 2.34 | < 10 | 10 |  | < 10 | 

SMILES | MIC [10] [µg/mL] | MIC [11] [µg/mL] | MIC [12] [µg/mL] | MIC [13] [µg/mL] | zone of inhibition at 200 µg/disc [1] [mm] | zone of inhibition at 200 µg/disc [2] [mm] | Activity [3] [%] | Activity [4] [%] | zone of inhibition at 200 µg/disc [5] [mm] | zone of inhibition at 200 µg/disc [6] [mm] | Activity [7] [%] | zone of inhibition at 200 µg/disc [8] [mm] | zone of inhibition at 100 µg/disc [9] [mm]
Clc1ccccc1C(c1ccccc1)(c1ccccc1)n1ccnc1 [CLOTRIMAZOLE] | 2 (≈ 5.8 µM) |  |  |  |  |  |  |  |  |  |  |  | 21
